Results from ChEMBL document CHEMBL1135128, “Structure-Activity studies for a novel series of tricyclic dihydropyrimidines as K(ATP) channel openers (KCOs)” (Bioorg Med Chem Lett, 2002).

Target: not listed separately
Assay: PEC50 for functional potassium channel opening activity in isolated bladder strips

SMILES | EC50
OC1=C2C(=Nc3ccnn3C2c2ccc(F)c(Br)c2)CCC1 (configuration not stated) | 339 nM
CC1(C)CCC2Nc3ccnn3C(c3ccc(F)c(Br)c3)C2C1=O (configuration not stated) | 1000 nM

Target: Sulfonylurea receptors; K-ATP channels
Assay: Potassium channel opening activity determined in cultured guinea pig urinary bladder cells
Type: functional, cell-based, Cavia porcellus
In short: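 Membrane potential change read as DiBAC dye fluorescence in a 96-well cell-based kinetic FLIPR assay. Fluorescence changes were compared with the response to the KCO P1075, and each compound's maximal response was expressed as % of the P1075 response.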

SMILES | EC50
N#Cc1cccc(C2C3=C(CCCC3=O)NC3=C2C(=O)CCC3)c1 | 3800 nM
OC1=C2C(=Nc3c(-c4ccco4)cnn3C2c2ccc(Cl)c(Cl)c2)CCC1 (configuration not stated) | 12000 nM
OC1=C2C(=Nc3ccnn3C2c2ccc(F)c(C(F)(F)F)c2)CCC1 (configuration not stated) | 290 nM
OC1=C2C(=Nc3ccnn3C2c2ccc(Cl)c(C(F)(F)F)c2)CCC1 (configuration not stated) | 187 nM
OC1=C2C(=Nc3ccnn3C2c2cccc(Cl)c2)CCC1 (configuration not stated) | 1100 nM
Cc1cccc(C2C3=C(O)CCCC3=Nc3ccnn32)c1 (configuration not stated) | > 10000 nM
OC1=C2C(=Nc3ccnn3C2c2ccc(F)cc2)CCC1 (configuration not stated) | 7800 nM
OC1=C2C(=Nc3nnnn3C2c2ccc(F)c(Br)c2)CCC1 (configuration not stated) | > 10000 nM
OC1=C2C(=Nc3n[nH]cc3C2c2ccc(F)c(Br)c2)CCC1 (configuration not stated) | > 10000 nM
OC1=C2C(=Nc3ncnn3C2c2ccc(F)c(Br)c2)CCC1 (configuration not stated) | > 10000 nM
OC1=C2C(=Nc3c(-c4cccc(F)c4)cnn3C2c2ccc(Cl)c(Cl)c2)CCC1 (configuration not stated) | 3200 nM
OC1=C2C(=Nc3ccnn3C2c2ccc(Br)c(F)c2)CCC1 (configuration not stated) | 30 nM
O=[N+]([O-])c1cc(C2C3=C(O)CCCC3=Nc3ccnn32)ccc1Cl (configuration not stated) | 310 nM
CC1(C)CC(=O)C2C(C1)Nc1ccnn1C2c1ccc(F)c(Br)c1 (configuration not stated) | 9700 nM
CC(C)(C)c1cc2n(n1)C(c1ccc(F)c(Br)c1)C1=C(O)CCCC1=N2 (configuration not stated) | 12000 nM
O=C1CSCC2Nc3ccnn3C(c3ccc(F)c(Br)c3)C12 (configuration not stated) | 40 nM
OC1=C2C(=Nc3ccnn3C2c2ccc(F)c(Br)c2)CCC1 (configuration not stated) | 30 nM
CC1(C)CCC2Nc3ccnn3C(c3ccc(F)c(Br)c3)C2C1=O (configuration not stated) | 35 nM
O=S1(=O)CCCC2Nc3ccnn3C(c3ccc(F)c(Br)c3)C21 (configuration not stated) | 910 nM
OC1=C2C(=Nc3ccnn3C2c2cccc(OC(F)(F)F)c2)CCC1 (configuration not stated) | 1700 nM
OC1=C2C(=Nc3ccnn3C2c2ccc(F)c(Cl)c2)CCC1 (configuration not stated) | 256 nM
N#Cc1cccc(C2C3=C(O)CCCC3=Nc3ccnn32)c1 (configuration not stated) | 2860 nM
OC1=C2C(=Nc3c(Br)cnn3C2c2ccc(F)c(Br)c2)CCC1 (configuration not stated) | 394 nM
OC1=C2C(=Nc3ccnn3C2c2cccc(Br)c2)CCC1 (configuration not stated) | 550 nM
OC1=C2C(=Nc3ccnn3C2c2ccc(Cl)c(Cl)c2)CCC1 (configuration not stated) | 130 nM
